Measurements taken from PMC8992012 (Bioorganic & medicinal chemistry, 2021).

Key:
[1] = system: NF-κB; test: NF-κB activation using THP1-Blue NF-κB cells; format: cell-based, human; settings: read-out: EC50 NF-κB induction in the presence of LPS; with LPS (10 ng/mL), THP1-Blue NF-κB cells, SEAP, 20h
How it was run: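 THP1-Blue NF-κB cells carry a stably integrated NF-κB-inducible SEAP. They were plated at 10^5 cells/well in RPMI with 10% FBS, penicillin, streptomycin and Normocin, then treated for 20 h with 5 μM test compound (0.5% DMSO final), alone or with LPS at 10 ng/mL. Supernatant SEAP was read colorimetrically at 630 nm. Signals were two-point normalized: baseline (vehicle or LPS) 100%, reference hit 200%.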

[2] = system: IL-8; test: IL-8 release in THP-1 cells; format: cell-based, human; settings: 5 μM compound
How it was run: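 THP-1 cells were exposed overnight to 5 μM test compound or vehicle (0.5% DMSO), with or without LPS at 1 ng/mL. Secreted IL-8 in a portion of the supernatant was quantified by ELISA.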

[3] = system: NF-κB; test: Confirmatory kinetic screening, cell-based NF-κB FRET assay with LPS; parameters: species or system human; settings: 12h incubation, 21 HTS actives

Cc1ccc(C)c(-c2csc(NC(=O)c3ccc(S(=O)(=O)N4CCCCC4)cc3)n2)c1 [Compound 1, N-(4-(2,5-dimethylphenyl)thiazol-2-yl)-4-(piperidin-1-ylsulfonyl)benzamide]
EC50 [1]: 2.3 µM
IL-8 induction with LPS ([2]; LPS 1 ng/mL, compared to Veh+LPS): significantly enhanced
IL-8 induction, compound alone ([2]; without LPS, compared to Veh): induced IL-8
NF-κB enhancement activity at 12h in the presence of LPS [3]: most potent
